Measurements as given in ChEMBL document CHEMBL1132401, “Glycosylation of fluoroquinolones through direct and oxygenated polymethylene linkages as a sugar-mediated active transport system for antimicrobials” (1999).
≈ marks a conversion by molar mass, not a printed value.

Key:
[1] = system: Enterococcus faecalis; assay: Minimum concentration required to prevent the growth of vancomycin resistant (VanB) Enterococcus faecalis strain A1081; format: functional
Outline: (§1)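 Agar dilution susceptibility testing per NCCLS guidelines against resistant clinical isolates, with nonresistant ATCC stock strains run as controls. Plates were read at 19–24 h of incubation. MIC reported in µg/mL.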

[2] = system: Enterococcus faecalis; assay: Minimum concentration required to prevent the growth of high level gentamicin and beta- lactamase resistant (HLGR, BLA+) Enterococcus faecalis strain A0090; format: functional; outline: as §1
[3] = system: Staphylococcus aureus; assay: Minimum concentration required to prevent the growth of multiply resistant (MRSA) Staphylococcus aureus strain A0170; format: functional; outline: as §1
[4] = system: Enterococcus faecalis; assay: Minimum concentration required to prevent the growth of nonresistant stock strain Enterococcus faecalis 29212 from American Type Culture Collection (ATCC); format: functional; outline: as §1
[5] = system: Enterococcus faecalis; assay: Minimum concentration required to prevent the growth of vancomycin resistant (VanB) Enterococcus faecalis strain A1079; format: functional; outline: as §1
[6] = system: Listeria monocytogenes; assay: Minimum concentration required to prevent the growth of Listeria monocytogenes strain A0183; format: functional
Outline: (§2)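 Agar dilution susceptibility testing per NCCLS guidelines, covering clinical isolates (including resistant phenotypes) and nonresistant ATCC stock strains as controls. Plates read after 19–24 h of incubation. MIC reported in μg/mL.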

[7] = system: Staphylococcus epidermidis; assay: (§3) Minimum concentration required to prevent the growth of multiply resistant Staphylococcus epidermidis (MRSE) coag.-neg. Staph. A0244; format: functional; outline: as §1
[8] = system: Staphylococcus epidermidis; assay: Minimum concentration required to prevent the growth of multiply resistant Staphylococcus epidermidis (MRSE) and cipro resistant (Cipro-R) coag.-neg. Staph. A0247; format: functional; outline: as §1
[9] = system: Enterococcus faecalis; assay: Minimum concentration required to prevent the growth of vancomycin resistant (VanA) Enterococcus faecalis strain A0402; format: functional; details: Enterococcus faecalis; read-out: MIC; outline: as §1
[10] = system: Staphylococcus aureus; assay: Minimum concentration required to prevent the growth of nonresistant stock strain Staphylococcus aureus 29213 from American Type Culture Collection (ATCC)
[11] = system: Pseudomonas aeruginosa; assay: Minimum concentration required to prevent the growth of Pseudomonas aeruginosa strain 28245; format: functional; outline: as §2
[12] = system: Staphylococcus epidermidis; assay: Minimum concentration required to prevent the growth of multiply resistant Staphylococcus epidermidis (MRSE) coag.-neg. Staph. A0245; format: functional; outline: as §1
[13] = system: Escherichia coli; assay: Minimum concentration required to prevent the growth of cipro resistant (Cipro-R) Escherichia coli strain A3529; format: functional; outline: as §2
[14] = system: Pseudomonas aeruginosa; assay: Minimum concentration required to prevent the growth of Pseudomonas aeruginosa strain 28215; format: functional; outline: as §2
[15] = system: Escherichia coli; assay: Minimum concentration required to prevent the growth of cipro resistant (Cipro-R) Escherichia coli strain A3228; format: functional; outline: as §2
[16] = system: Staphylococcus epidermidis; assay: Minimum concentration required to prevent the growth of multiply resistant Staphylococcus epidermidis (MRSE) and cipro resistant (Cipro-R) coag.-neg. Staph. A0248; format: functional; outline: as §1
[17] = system: Klebsiella pneumoniae; assay: Minimum concentration required to prevent the growth of cipro resistant (Cipro-I) Klebsiella pneumoniae strain AM; format: functional; outline: as §1
[18] = system: Escherichia coli; assay: Minimum concentration required to prevent the growth of cipro resistant (Cipro-R) Escherichia coli strain AA; format: functional; outline: as §2
[19] = system: Enterococcus faecalis; assay: Minimum concentration required to prevent the growth of nonresistant stock strain Enterococcus faecalis 51299 from American Type Culture Collection (ATCC); format: functional; details: Enterococcus faecalis; read-out: MIC; outline: as §1
[20] = system: Klebsiella oxytoca; assay: Minimum concentration required to prevent the growth of cipro resistant (Cipro-R) Klebsiella oxytoca strain A3530
[21] = system: Enterococcus faecalis; assay: Minimum concentration required to prevent the growth of vancomycin resistant (VanA) Enterococcus faecalis strain A0401; format: functional; outline: as §1
[22] = system: Escherichia coli; assay: Minimum concentration required to prevent the growth of nonresistant stock Escherichia coli strain 25922 from American Type Culture Collection (ATCC); format: functional; details: ATCC25922; outline: as §2
[23] = system: Enterococcus faecalis; assay: Minimum concentration required to prevent the growth of high level gentamicin and beta- lactamase resistant (HLGR, BLA+) Enterococcus faecalis strain A0089; format: functional; outline: as §1
[24] = system: Staphylococcus aureus; assay: Minimum concentration required to prevent the growth of multiply resistant (MRSA) and cipro resistant (Cipro-R) Staphylococcus aureus strain A2043; format: functional; outline: as §1
[25] = system: Enterococcus faecium; assay: Minimum concentration required to prevent the growth of nonresistant stock strain Enterococcus faecium 19434 from American Type Culture Collection (ATCC); format: functional; outline: as §2
[26] = system: Staphylococcus aureus; assay: Minimum concentration required to prevent the growth of multiply resistant (MRSA) and cipro resistant (Cipro-R) Staphylococcus aureus strain A2800; format: functional; outline: as §1
[27] = system: Staphylococcus aureus; assay: Minimum concentration required to prevent the growth of multiply resistant (MRSA) Staphylococcus aureus strain A0171; format: functional; outline: as §1
[28] = system: Listeria monocytogenes; assay: Minimum concentration required to prevent the growth of Listeria monocytogenes strain A0182; format: functional; outline: as §2
[29] = system: Enterococcus faecium; assay: Minimum concentration required to prevent the growth of vancomycin resistant (VanB) Enterococcus faecium strain A1087; format: functional; outline: as §1
[30] = system: Staphylococcus epidermidis; assay: Minimum concentration required to prevent the growth of multiply resistant Staphylococcus epidermidis (MRSE) and cipro resistant (Cipro-R) coag.-neg. Staph. A0247
[31] = system: Enterococcus faecium; assay: Minimum concentration required to prevent the growth of vancomycin resistant (VanB) Enterococcus faecium strain A0803; format: functional; outline: as §1
[32] = system: Staphylococcus aureus; assay: Minimum concentration required to prevent the growth of nonresistant stock strain Staphylococcus aureus 29213 from American Type Culture Collection (ATCC); remark: listed apart in the source
[33] = system: Staphylococcus epidermidis; assay: as §3
[34] = Enterococcus faecalis, read-out: MIC
[35] = Enterococcus faecium, read-out: MIC
[36] = Staphylococcus aureus, read-out: MIC
[37] = Listeria monocytogenes, read-out: MIC

Structure (SMILES) | MIC [1, 34] | MIC [2] | MIC [3] | MIC [4] | MIC [5] | MIC [6] | MIC [7] | MIC [9] | MIC [10] | MIC [11] | MIC [12] | MIC [13] | MIC [14] | MIC [17] | MIC [19] | MIC [21, 34] | MIC [23, 34] | MIC [25, 35] | MIC [27] | MIC [28] | further results
O=C(O)c1cn(C2CC2)c2cc(N3CCN(CCCO[C@@H]4O[C@@H](CO)[C@H](O)[C@H](O)[C@@H]4O)CC3)c(F)cc2c1=O | 16 µg/mL (≈ 29 µM) | 16 µg/mL (≈ 29 µM) | 8 µg/mL (≈ 14.5 µM) | 16 µg/mL (≈ 29 µM) | 16 µg/mL (≈ 29 µM) | 32 µg/mL (≈ 58 µM) | 32 µg/mL (≈ 58 µM) | 32 µg/mL (≈ 58 µM) | 16 µg/mL (≈ 29 µM) | > 32 µg/mL | 8 µg/mL (≈ 14.5 µM) | > 32 µg/mL | 16 µg/mL (≈ 29 µM) | > 32 µg/mL | 16 µg/mL (≈ 29 µM) | 32 µg/mL (≈ 58 µM) | 32 µg/mL (≈ 58 µM) | > 32 µg/mL | 16 µg/mL (≈ 29 µM) | 32 µg/mL (≈ 58 µM) | MIC [8]: > 32 µg/mL; MIC [15]: > 32 µg/mL; MIC [16]: > 32 µg/mL; MIC [18]: > 32 µg/mL; MIC [20]: > 32 µg/mL; MIC [22]: 0.25 µg/mL (≈ 0.453 µM); MIC [24]: > 32 µg/mL; MIC [26]: > 32 µg/mL
O=C(O)c1cn(C2CC2)c2cc(N3CCN(CCCO[C@@H]4O[C@@H](CO)[C@@H](O)[C@H](O)[C@@H]4O)CC3)c(F)cc2c1=O | 4 µg/mL (≈ 7.25 µM) | 4 µg/mL (≈ 7.25 µM) | 4 µg/mL (≈ 7.25 µM) | 8 µg/mL (≈ 14.5 µM) | 8 µg/mL (≈ 14.5 µM) | 8 µg/mL (≈ 14.5 µM) | 8 µg/mL (≈ 14.5 µM) | 8 µg/mL (≈ 14.5 µM) | 4 µg/mL (≈ 7.25 µM) | 32 µg/mL (≈ 58 µM) | 4 µg/mL (≈ 7.25 µM) | > 32 µg/mL | 4 µg/mL (≈ 7.25 µM) | 16 µg/mL (≈ 29 µM) | 8 µg/mL (≈ 14.5 µM) | 8 µg/mL (≈ 14.5 µM) | 8 µg/mL (≈ 14.5 µM) | > 32 µg/mL | 4 µg/mL (≈ 7.25 µM) | 8 µg/mL (≈ 14.5 µM) | MIC [29, 35]: 32 µg/mL (≈ 58 µM); MIC [30]: > 32 µg/mL; MIC [31, 35]: 16 µg/mL (≈ 29 µM); MIC [15]: > 32 µg/mL; MIC [16]: > 32 µg/mL; MIC [18]: > 32 µg/mL; MIC [20]: > 32 µg/mL; MIC [22]: 0.12 µg/mL (≈ 0.218 µM); MIC [24]: > 32 µg/mL; MIC [26]: > 32 µg/mL
O=C(O)c1cn(C2CC2)c2cc(N3CCN(CCO[C@@H]4O[C@@H](CO)[C@@H](O)[C@H](O)[C@@H]4O)CC3)c(F)cc2c1=O | 16 µg/mL (≈ 29.8 µM) | 32 µg/mL (≈ 59.5 µM) | 4 µg/mL (≈ 7.44 µM) | 32 µg/mL (≈ 59.5 µM) | 32 µg/mL (≈ 59.5 µM) | > 32 µg/mL | 32 µg/mL (≈ 59.5 µM) | 32 µg/mL (≈ 59.5 µM) | 16 µg/mL (≈ 29.8 µM) | > 32 µg/mL | 16 µg/mL (≈ 29.8 µM) | > 32 µg/mL | 32 µg/mL (≈ 59.5 µM) | > 32 µg/mL | 16 µg/mL (≈ 29.8 µM) | > 32 µg/mL | > 32 µg/mL | > 32 µg/mL | 8 µg/mL (≈ 14.9 µM) | > 32 µg/mL | MIC [8]: > 32 µg/mL; MIC [15]: > 32 µg/mL; MIC [16]: > 32 µg/mL; MIC [18]: > 32 µg/mL; MIC [20]: > 32 µg/mL; MIC [22]: 2 µg/mL (≈ 3.72 µM); MIC [24]: > 32 µg/mL; MIC [26]: > 32 µg/mL
Cl.O=C(O)c1cn(C2CC2)c2cc(N3CCNCC3)c(F)cc2c1=O [CIPROFLOXACIN HYDROCHLORIDE] | 0.5 µg/mL | 1 µg/mL | 0.5 µg/mL | 1 µg/mL | 1 µg/mL | 1 µg/mL | 1 µg/mL | 1 µg/mL | 0.5 µg/mL |  | 0.5 µg/mL |  |  | 2 µg/mL | 1 µg/mL | 2 µg/mL | 2 µg/mL | 8 µg/mL | 0.5 µg/mL | 1 µg/mL | MIC [1]: 0.5 µg/mL; MIC [3, 36]: 0.25 µg/mL; MIC [29]: 4 µg/mL; MIC [29, 35]: 4 µg/mL; MIC [6, 37]: 1 µg/mL; MIC ([11]; Pseudomonas aeruginosa, read-out: MIC): 1 µg/mL; MIC ([12]; Staphylococcus epidermidis, read-out: MIC): 0.5 µg/mL; MIC [31]: 2 µg/mL; MIC [31, 35]: 2 µg/mL; MIC ([17]; Klebsiella pneumoniae, read-out: MIC): 2 µg/mL; MIC [21]: 1 µg/mL; MIC [32]: 0.5 µg/mL; MIC [33]: 1 µg/mL; MIC [23]: 1 µg/mL; MIC [25]: 8 µg/mL; MIC [27, 36]: 0.5 µg/mL; MIC [28, 37]: 1 µg/mL
